Results: ChEMBL document CHEMBL1123950, “N-(Retinoyl)amino acids. Synthesis and chemopreventive activity in vitro” (1988)
pEC50: −log10 of the molar value.

What was measured:
[1] = test system: Cricetinae gen. sp.; test: Cultures with mild degree of squamous metaplasia at a concentration of 10e-8 M; format: functional, Cricetulus griseus
In short: (§1)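 Tracheas from 29-31-day-old hamsters fed a vitamin A free diet; cultured in serum-free CMRL 1066 (insulin 1.0 μg/mL, hydrocortisone hemisuccinate 0.1 μg/mL, glutamine 2 mM, Garamycin 50 μg/mL), 50% O2/45% N2/5% CO2, rocked, 36 °C. Retinoid-free 3 days, then retinoid in DMSO (final 0.1%) for 7 days; medium and gas changed three times. Formalin-fixed day 10; squamous metaplasia graded: mild 2-10%, marked 10-40%, severe >40%.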

[2] = test system: Cricetinae gen. sp.; test: Cultures with minimal degree of squamous metaplasia at a concentration of 10e-11 M; format: functional, Cricetulus griseus; in short: as §1
[3] = test system: Cricetinae gen. sp.; test: Cultures with mild degree of squamous metaplasia at a concentration of 10e-11 M; format: functional, Cricetulus griseus; in short: as §1
[4] = test system: Cricetinae gen. sp.; test: Reversal of keratinization in vitamin A deficient hamster trachea culture at a concentration of 10e-8 M; format: functional, Cricetulus griseus; details: read-out: ED50 (the source's name)
In short: (§2)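 Tracheas from 29-31-day-old hamsters kept on a vitamin A free diet, cultured in serum-free CMRL 1066 (insulin 1.0 μg/mL, hydrocortisone hemisuccinate 0.1 μg/mL, glutamine 2 mM, Garamycin 50 μg/mL), 50% O2/45% N2/5% CO2, rocked at 36 °C. Retinoid-free for 3 days, then retinoid in DMSO (0.1% final) for 7 days. Fixed in formalin; squamous metaplasia graded mild 2-10%, marked 10-40%, severe >40%.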

[5] = test system: Cricetinae gen. sp.; test: Cultures with marked degree of squamous metaplasia at a concentration of 10e-11 M; format: functional, Cricetulus griseus; in short: as §1
[6] = test system: Cricetinae gen. sp.; test: Cultures with no evidence of squamous metaplasia at a concentration of 10e-11 M; format: functional, Cricetulus griseus; in short: as §1
[7] = test system: Cricetinae gen. sp.; test: Cultures with no evidence of squamous metaplasia at a concentration of 10e-9 M; format: functional, Cricetulus griseus; in short: as §1
[8] = test system: Cricetinae gen. sp.; test: Cultures with mild degree of squamous metaplasia at a concentration of 10e-9 M; format: functional, Cricetulus griseus; in short: as §1
[9] = test system: Cricetinae gen. sp.; test: Cultures with severe degree of squamous metaplasia at a concentration of 10e-11 M; format: functional, Cricetulus griseus; in short: as §2
[10] = test system: Cricetinae gen. sp.; test: Cultures with severe degree of squamous metaplasia at a concentration of 10e-10 M; format: functional, Cricetulus griseus; in short: as §2
[11] = test system: Cricetinae gen. sp.; test: Cultures with severe degree of squamous metaplasia at a concentration of 10e-8 M; format: functional, Cricetulus griseus; in short: as §2
[12] = test system: Cricetinae gen. sp.; test: Cultures with minimal degree of squamous metaplasia at a concentration of 10e-9 M; format: functional, Cricetulus griseus; in short: as §1
[13] = test system: Cricetinae gen. sp.; test: Cultures with marked degree of squamous metaplasia at a concentration of 10e-9 M; format: functional, Cricetulus griseus; in short: as §1
[14] = test system: Cricetinae gen. sp.; test: Cultures with minimal degree of squamous metaplasia at a concentration of 10e-8 M; format: functional, Cricetulus griseus; in short: as §1
[15] = test system: Cricetinae gen. sp.; test: Cultures with no evidence of squamous metaplasia at a concentration of 10e-8 M; format: functional, Cricetulus griseus; in short: as §1
[16] = test system: Cricetinae gen. sp.; test: Cultures with marked degree of squamous metaplasia at a concentration of 10e-10 M; format: functional, Cricetulus griseus; in short: as §1
[17] = test system: Cricetinae gen. sp.; test: Cultures with mild degree of squamous metaplasia at a concentration of 10e-10 M; format: functional, Cricetulus griseus; in short: as §1
[18] = test system: Cricetinae gen. sp.; test: Cultures with minimal degree of squamous metaplasia at a concentration of 10e-10 M; format: functional, Cricetulus griseus; in short: as §1
[19] = test system: Cricetinae gen. sp.; test: Cultures with marked degree of squamous metaplasia at a concentration of 10e-8 M; format: functional, Cricetulus griseus; in short: as §1
[20] = test system: Cricetinae gen. sp.; test: Cultures with severe degree of squamous metaplasia at a concentration of 10e-9 M; format: functional, Cricetulus griseus; in short: as §2
[21] = test system: Cricetinae gen. sp.; test: Cultures with no evidence of squamous metaplasia at a concentration of 10e-10 M; format: functional, Cricetulus griseus; in short: as §1
[22] = test system: HEp-2; test: Viability of human epidermoid carcinoma cells (H.Ep-2) at a concentration 20 ug/mL; format: functional
In short: (§3)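 Human epidermoid carcinoma H.Ep.-2 cells, clone-colony viability assay with retinoid at 1-40 μg/mL; incubated 37 °C for 12 days, stained, colonies counted. % of control = 100 × treated colonies/control colonies.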

[23] = test system: Cricetinae gen. sp.; test: Cultures with no evidence of squamous metaplasia at a concentration of 10e-10; format: functional, Cricetulus griseus; in short: as §1
[24] = test system: Cricetinae gen. sp.; test: Cultures with minimal degree of squamous metaplasia at a concentration of 10e-10; format: functional, Cricetulus griseus; in short: as §1
[25] = test system: L1210; test: Inhibition of proliferation of L1210 cells in culture at a concentration 10 ug/mL; format: functional, Mus musculus; set-up: scale not given: the % may be the effect or the level left
In short: (§4)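 L1210 suspension of about 10⁵ cells treated with retinoid at 1-40 μg/mL, 37 °C for 48 h; cells counted at 0 and 48 h, three cultures averaged per concentration. % of control = 100 × (treated 48 h − 0 h count)/(control 48 h − 0 h count).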

[26] = test system: HEp-2; test: Viability of human epidermoid carcinoma cells (H.Ep-2) at a concentration 10 ug/mL; format: functional; in short: as §3
[27] = test system: L1210; test: Inhibition of proliferation of L1210 cells in culture at a concentration 20 ug/mL; format: functional, Mus musculus; set-up: scale not given: the % may be the effect or the level left; in short: as §4
[28] = test system: Cricetinae gen. sp.; test: Cultures with mild degree of squamous metaplasia at a concentration of 10e-10; format: functional, Cricetulus griseus; in short: as §1
[29] = test system: HEp-2; test: Viability of human epidermoid carcinoma cells (H.Ep-2) at a concentration 40 ug/mL; format: functional; in short: as §3
[30] = test system: HEp-2; test: Viability of human epidermoid carcinoma cells (H.Ep-2) at a concentration 1 ug/mL; format: functional; in short: as §3
[31] = test system: Cricetinae gen. sp.; test: Cultures with mild degree of squamous metaplasia at a concentration of 10e-11; format: functional, Cricetulus griseus; in short: as §1
[32] = test system: Cricetinae gen. sp.; test: Cultures with marked degree of squamous metaplasia at a concentration of 10e-11; format: functional, Cricetulus griseus; in short: as §1
[33] = test system: Cricetinae gen. sp.; test: Cultures with minimal degree of squamous metaplasia at a concentration of 10e-9; format: functional, Cricetulus griseus; in short: as §1
[34] = test system: Cricetinae gen. sp.; test: Cultures with severe degree of squamous metaplasia at a concentration of 10e-9; format: functional, Cricetulus griseus; in short: as §2
[35] = test system: Cricetinae gen. sp.; test: Cultures with marked degree of squamous metaplasia at a concentration of 10e-10; format: functional, Cricetulus griseus; in short: as §1
[36] = test system: L1210; test: Inhibition of proliferation of L1210 cells in culture at a concentration 1 ug/mL; format: functional, Mus musculus; set-up: scale not given: the % may be the effect or the level left; in short: as §4
[37] = test system: Cricetinae gen. sp.; test: Cultures with minimal degree of squamous metaplasia at a concentration of 10e-11; format: functional, Cricetulus griseus; in short: as §1
[38] = test system: Cricetinae gen. sp.; test: Cultures with no evidence of squamous metaplasia at a concentration of 10e-11; format: functional, Cricetulus griseus; in short: as §1
[39] = test system: Cricetinae gen. sp.; test: Cultures with severe degree of squamous metaplasia at a concentration of 10e-10; format: functional, Cricetulus griseus; in short: as §1
[40] = test system: Cricetinae gen. sp.; test: Cultures with marked degree of squamous metaplasia at a concentration of 10e-9; format: functional, Cricetulus griseus; in short: as §1
[41] = test system: Cricetinae gen. sp.; test: Cultures with mild degree of squamous metaplasia at a concentration of 10e-9; format: functional, Cricetulus griseus; in short: as §1
[42] = test system: Cricetinae gen. sp.; test: Cultures with severe degree of squamous metaplasia at a concentration of 10e-11; format: functional, Cricetulus griseus; in short: as §2
[43] = test system: Cricetinae gen. sp.; test: Cultures with no evidence of squamous metaplasia at a concentration of 10e-9; format: functional, Cricetulus griseus; in short: as §1

CC1=C(/C=C/C(C)=C/C=C/C(C)=C/C(=O)NC(Cc2ccccc2)C(=O)O)C(C)(C)CCC1 (centres undefined)
Culture [1]: 29% | Culture [2]: 0% | Culture [3]: 14% | pEC50 [4]: 9.30 | Culture [5]: 72% | Culture [6]: 14% | Culture [7]: 57% | Culture [8]: 0% | Culture [9]: 0% | Culture [10]: 14% | Culture [11]: 0% | Culture [12]: 0% | Culture [13]: 43% | Culture [14]: 0% | Culture [15]: 71% | Culture [16]: 14% | Culture [17]: 29% | Culture [18]: 0% | Culture [19]: 0% | Culture [20]: 0% | Culture [21]: 43%

CC1=C(/C=C/C(C)=C/C=C/C(C)=C/C(=O)NC(CC(C)C)C(=O)O)C(C)(C)CCC1 (centres undefined)
Culture [1]: 4% | Control [22]: 14% | Culture [23]: 48% | Culture [24]: 0% | Control [25]: 62% | Control [26]: 29% | Control [27]: 20% | pEC50 [4]: 10.00 | Culture [28]: 16% | Control [29]: 25% | Control [30]: 73% | Culture [31]: 14% | Culture [32]: 58% | Culture [11]: 0% | Culture [33]: 0% | Culture [34]: 0% | Culture [14]: 0% | Culture [15]: 96% | Culture [35]: 32% | Control [36]: 95% | Culture [37]: 0% | Culture [19]: 0% | Culture [38]: 14% | Culture [39]: 4% | Culture [40]: 9% | Culture [41]: 4% | Culture [42]: 14% | Culture [43]: 87%
